# Laboratory results from ChEMBL document CHEMBL5257040, “Discovery of VU2957 (Valiglurax): An mGlu4 Positive Allosteric Modulator Evaluated as a Preclinical Candidate for the Treatment of Parkinson's Disease” (ACS Med Chem Lett, 2019).
# Columns and labels:
# [1] = Cmax in Beagle dog at 3 mg/kg, po and measured upto 24 hrs by LC-MS/MS analysis; type: ADME, organism-based, Canis lupus familiaris; design: dose 3 mg/kg, time < 24 hrs, route po; details: in vivo
# Procedure, shortened: (§1)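 Single oral 3 mg/kg dose in mouse, SD rat, beagle and cyno. Cmax is the peak total plasma concentration. Values are means of two to three animals.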
# [2] = biological target: P-gp (ABCB1) (Homo sapiens, UniProt P08183); experiment: Substrate activity at human P-gp assessed as apparent permeability; type: ADME; details: not told
# [3] = biological target: Cav1.2 (Homo sapiens, UniProt Q13936); experiment: Inhibition of Cav1.2 (unknown origin) at 10 uM; type: toxicity
# Procedure, shortened: (§2)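 Cardiac ion channel electrophysiology (functional EP) panel, with percent inhibition measured at 10 μM.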
# [4] = biological target: Metabotropic glutamate receptor 5 (Rattus norvegicus, UniProt P31424); experiment: Positive allosteric modulator activity at rat mGlu5 in human HEK cells assessed as increase in calcium flux preincubated for 2.5 mins followed by gluatamate addition by Fluo-4 AM dye based calcium mobilization assay; type: cell-based
# [5] = biological target: T1, Cytochrome P450 1A2 (Homo sapiens, UniProt P05177); experiment: Induction of CYP1A2 in human hepatocytes; type: ADME, cell-based
# Procedure, shortened: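 CYP1A2, 2B6 and 3A4 induction measured in human hepatocytes.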
# [6] = Genotoxicity in Salmonella typhimurium […] by Ames test; type: toxicity; details: salmonella enterica subsp. enterica serovar typhimurium
# Procedure, shortened: (§3)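 Ames bacterial reverse mutation test in strains TA98 and […], run with and without S9 metabolic activation.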
# [7] = Protein binding in human plasma assessed as fraction unbound incubated for 4 hrs by equilibrium dialysis based LC/MS/MS analysis; type: ADME, cell-free
# [8] = Lipophilicity, logP of the compound; type: physicochemical; details: octanol/water
# [9] = Genotoxicity in Salmonella typhimurium TA98 by Ames test; type: toxicity; details: salmonella enterica subsp. enterica serovar typhimurium; procedure, shortened: as §3
# [10] = biological target: Metabotropic glutamate receptor 4 (Homo sapiens) (UniProt Q14833); experiment: Positive allosteric modulator activity at human mGlu4 in Chinese hamster CHO cells co-expressing Gqi5 assessed as maximum increase in calcium flux preincubated for 2.5 mins followed by gluatamate addition and measured for 2 mins by Fluo-4 AM dye based calcium mobilization assay; type: cell-based; details: filed as positive allosteric modulator, time 4.5 min
# [11] = Volume of distribution at steady state in Beagle dog at 0.5 mg/kg, iv and measured upto 24 hrs by LC-MS/MS analysis; type: ADME, organism-based, Canis lupus familiaris; details: in vivo, read-out: Vdss
# Procedure, shortened: (§4)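 Single-dose iv and oral PK in separate arms: mouse 1 mg/kg iv / 3 mg/kg po, SD rat 0.2/3, beagle 0.5/3, cynomolgus 0.2/3 mg/kg. Plasma parameters (Vss, Tmax, F) are means of two to three animals per species.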
# [12] = Metabolic stability in cynomolgus monkey liver microsomes assessed as intrinsic clearance at 1 uM preincubated for 5 mins followed by NADPH addition and measured for 45 mins by LC/MS/MS analysis; type: ADME, Macaca fascicularis, Microsome; details: time 50 min, read-out: CLH
# [13] = Tmax in Beagle dog at 3 mg/kg, po and measured upto 24 hrs by LC-MS/MS analysis; type: ADME, organism-based, Canis lupus familiaris; details: in vivo; procedure, shortened: as §4
# [14] = biological target: HCN4 (Homo sapiens, UniProt Q9Y3Q4); experiment: Inhibition of HCN4 (unknown origin) at 10 uM; type: toxicity; procedure, shortened: as §2
# [15] = AUC in Sprague-Dawley rat at 3 mg/kg, po administered as spray-dried dispersion formulation and measured after 24 hrs by LC-MS/MS analysis; type: ADME, organism-based; design: dose 3 mg/kg, time 24 hrs, route po; details: in vivo
# Procedure, shortened: (§5)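 Rats were dosed orally at 3, 10 and 30 mg/kg with a spray-dried dispersion of the free base and HPMCP-HP55 polymer (25%/75%), in 30% Dexolve. Total plasma Cmax and AUC were measured, N = 3.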
# [16] = AUC (0 to infinity) in Cynomolgus monkey at 3 mg/kg, po and measured upto 24 hrs by LC-MS/MS analysis; type: ADME, organism-based, Macaca fascicularis; design: time < 24 hrs, dose 3 mg/kg, route po; details: in vivo
# Procedure, shortened: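 Single oral 3 mg/kg dose in mouse, SD rat, beagle dog and cynomolgus monkey. Total plasma exposure after the oral dose gave Cmax, Tmax, AUC0-inf and F. Values are means of two to three animals.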
# [17] = Unbound brain-to-plasma concentration ratio in cynomolgus monkey at 0.2 mg/kg, iv and measured upto 1 hrs by LC-MS/MS analysis; type: ADME, organism-based, Macaca fascicularis; details: read-out: K(p,uu,brain)
# [18] = biological target: Metabotropic glutamate receptor 2 (Rattus norvegicus, UniProt P31421); experiment: Positive allosteric modulator activity at rat mGlu2 in human HEK cells co-expressing […] assessed as increase in by thallium flux preincubated for 2.5 mins followed by gluatamate addition by thallium flux assay; type: cell-based
# [19] = biological target: Amine oxidase [flavin-containing] A (Homo sapiens, UniProt P21397); experiment: Binding affinity to MAO-A (unknown origin)
# [20] = biological target: KCNQ1/MINK (Homo sapiens, UniProt P51787+Q8N4C8); experiment: Inhibition of KCNQ1/MINK (unknown origin) at 10 uM; type: toxicity; procedure, shortened: as §2
# [21] = biological target: Metabotropic glutamate receptor 3 (Rattus norvegicus, UniProt P31422); experiment: Positive allosteric modulator activity at rat mGlu3 in human HEK cells co-expressing […] assessed as increase in by thallium flux preincubated for 2.5 mins followed by gluatamate addition by thallium flux assay; type: cell-based
# [22] = Clearance in CD-1 mouse plasma at 1 mg/kg, iv and measured upto 24 hrs by LC-MS/MS analysis; type: ADME, organism-based
# Procedure, shortened: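 Single intravenous doses: mouse 1 mg/kg, SD rat 0.2 mg/kg, beagle dog 0.5 mg/kg, cynomolgus monkey 0.2 mg/kg. Plasma clearance, Vss and elimination half-life came from the plasma profiles. Values are means of two to three animals.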
# [23] = Protein binding in rat plasma assessed as fraction unbound incubated for 4 hrs by equilibrium dialysis based LC/MS/MS analysis; type: ADME, cell-free
# [24] = Cmax in CD-1 mouse plasma at 3 mg/kg, po and measured upto 24 hrs by LC-MS/MS analysis; type: ADME, organism-based; design: time < 24 hrs, dose 3 mg/kg, route po; procedure, shortened: as §1
# [25] = biological target: Metabotropic glutamate receptor 1 (Rattus norvegicus, UniProt P23385); experiment: Positive allosteric modulator activity at rat mGlu1 in human HEK cells assessed assessed as increase in calcium flux preincubated for 2.5 mins followed by gluatamate addition by Fluo-4 AM dye based calcium mobilization assay; type: cell-based
# [26] = Volume of distribution at steady state in Cynomolgus monkey at 0.2 mg/kg, iv and measured upto 24 hrs by LC-MS/MS analysis; type: ADME, organism-based, Macaca fascicularis; details: in vivo, read-out: Vdss; procedure, shortened: as §4
# [27] = biological target: T1, Cytochrome P450 1A2; experiment: Inhibition of CYP1A2 in human liver microsomes using […] as substrate preincubated for 15 mins followed by NADPH addition and measured after 8 mins by LC/MS/MS analysis; type: ADME, Microsome
# [28] = biological target: Nuclear receptor subfamily 1 group I member 2 (Homo sapiens, UniProt O75469); experiment: Activation of human PXR
# [29] = Cmax in Sprague-Dawley rat at 30 mg/kg, po administered as spray-dried dispersion formulation and measured after 24 hrs by LC-MS/MS analysis; type: ADME, organism-based; design: time 24 hrs, dose 30 mg/kg, route po; details: in vivo; procedure, shortened: as §5
# [30] = Cmax in Sprague-Dawley rat at 3 mg/kg, po and measured upto 24 hrs by LC-MS/MS analysis; type: ADME, organism-based; design: time < 24 hrs, dose 3 mg/kg, route po; details: in vivo; procedure, shortened: as §1
# [31] = Oral bioavailability in Beagle dog at 3 mg/kg and measured upto 24 hrs by LC-MS/MS analysis; type: ADME, organism-based, Canis lupus familiaris; details: in vivo; procedure, shortened: as §4
# [32] = Cmax in Sprague-Dawley rat at 3 mg/kg, po administered as spray-dried dispersion formulation and measured after 24 hrs by LC-MS/MS analysis; type: ADME, organism-based; design: time 24 hrs, dose 3 mg/kg, route po; details: in vivo; procedure, shortened: as §5
# [33] = Oral bioavailability in Cynomolgus monkey at 3 mg/kg and measured upto 24 hrs by LC-MS/MS analysis; type: ADME, organism-based, Macaca fascicularis; details: in vivo; procedure, shortened: as §4
# T1 sequence (P05177 whole entry): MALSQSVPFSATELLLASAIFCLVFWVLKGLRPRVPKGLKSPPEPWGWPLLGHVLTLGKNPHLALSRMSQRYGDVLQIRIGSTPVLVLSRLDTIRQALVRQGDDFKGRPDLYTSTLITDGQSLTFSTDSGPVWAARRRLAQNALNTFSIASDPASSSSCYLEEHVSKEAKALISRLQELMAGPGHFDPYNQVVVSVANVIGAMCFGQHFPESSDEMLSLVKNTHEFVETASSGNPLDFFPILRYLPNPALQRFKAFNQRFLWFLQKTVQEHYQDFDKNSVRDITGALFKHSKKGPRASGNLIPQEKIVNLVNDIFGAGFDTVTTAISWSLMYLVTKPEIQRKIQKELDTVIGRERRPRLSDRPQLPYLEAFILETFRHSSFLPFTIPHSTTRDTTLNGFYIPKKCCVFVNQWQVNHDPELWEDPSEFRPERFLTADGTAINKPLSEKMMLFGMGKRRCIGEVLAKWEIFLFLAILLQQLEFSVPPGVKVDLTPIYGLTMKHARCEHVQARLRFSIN
# Cav1.2, sequence (Q13936 whole entry): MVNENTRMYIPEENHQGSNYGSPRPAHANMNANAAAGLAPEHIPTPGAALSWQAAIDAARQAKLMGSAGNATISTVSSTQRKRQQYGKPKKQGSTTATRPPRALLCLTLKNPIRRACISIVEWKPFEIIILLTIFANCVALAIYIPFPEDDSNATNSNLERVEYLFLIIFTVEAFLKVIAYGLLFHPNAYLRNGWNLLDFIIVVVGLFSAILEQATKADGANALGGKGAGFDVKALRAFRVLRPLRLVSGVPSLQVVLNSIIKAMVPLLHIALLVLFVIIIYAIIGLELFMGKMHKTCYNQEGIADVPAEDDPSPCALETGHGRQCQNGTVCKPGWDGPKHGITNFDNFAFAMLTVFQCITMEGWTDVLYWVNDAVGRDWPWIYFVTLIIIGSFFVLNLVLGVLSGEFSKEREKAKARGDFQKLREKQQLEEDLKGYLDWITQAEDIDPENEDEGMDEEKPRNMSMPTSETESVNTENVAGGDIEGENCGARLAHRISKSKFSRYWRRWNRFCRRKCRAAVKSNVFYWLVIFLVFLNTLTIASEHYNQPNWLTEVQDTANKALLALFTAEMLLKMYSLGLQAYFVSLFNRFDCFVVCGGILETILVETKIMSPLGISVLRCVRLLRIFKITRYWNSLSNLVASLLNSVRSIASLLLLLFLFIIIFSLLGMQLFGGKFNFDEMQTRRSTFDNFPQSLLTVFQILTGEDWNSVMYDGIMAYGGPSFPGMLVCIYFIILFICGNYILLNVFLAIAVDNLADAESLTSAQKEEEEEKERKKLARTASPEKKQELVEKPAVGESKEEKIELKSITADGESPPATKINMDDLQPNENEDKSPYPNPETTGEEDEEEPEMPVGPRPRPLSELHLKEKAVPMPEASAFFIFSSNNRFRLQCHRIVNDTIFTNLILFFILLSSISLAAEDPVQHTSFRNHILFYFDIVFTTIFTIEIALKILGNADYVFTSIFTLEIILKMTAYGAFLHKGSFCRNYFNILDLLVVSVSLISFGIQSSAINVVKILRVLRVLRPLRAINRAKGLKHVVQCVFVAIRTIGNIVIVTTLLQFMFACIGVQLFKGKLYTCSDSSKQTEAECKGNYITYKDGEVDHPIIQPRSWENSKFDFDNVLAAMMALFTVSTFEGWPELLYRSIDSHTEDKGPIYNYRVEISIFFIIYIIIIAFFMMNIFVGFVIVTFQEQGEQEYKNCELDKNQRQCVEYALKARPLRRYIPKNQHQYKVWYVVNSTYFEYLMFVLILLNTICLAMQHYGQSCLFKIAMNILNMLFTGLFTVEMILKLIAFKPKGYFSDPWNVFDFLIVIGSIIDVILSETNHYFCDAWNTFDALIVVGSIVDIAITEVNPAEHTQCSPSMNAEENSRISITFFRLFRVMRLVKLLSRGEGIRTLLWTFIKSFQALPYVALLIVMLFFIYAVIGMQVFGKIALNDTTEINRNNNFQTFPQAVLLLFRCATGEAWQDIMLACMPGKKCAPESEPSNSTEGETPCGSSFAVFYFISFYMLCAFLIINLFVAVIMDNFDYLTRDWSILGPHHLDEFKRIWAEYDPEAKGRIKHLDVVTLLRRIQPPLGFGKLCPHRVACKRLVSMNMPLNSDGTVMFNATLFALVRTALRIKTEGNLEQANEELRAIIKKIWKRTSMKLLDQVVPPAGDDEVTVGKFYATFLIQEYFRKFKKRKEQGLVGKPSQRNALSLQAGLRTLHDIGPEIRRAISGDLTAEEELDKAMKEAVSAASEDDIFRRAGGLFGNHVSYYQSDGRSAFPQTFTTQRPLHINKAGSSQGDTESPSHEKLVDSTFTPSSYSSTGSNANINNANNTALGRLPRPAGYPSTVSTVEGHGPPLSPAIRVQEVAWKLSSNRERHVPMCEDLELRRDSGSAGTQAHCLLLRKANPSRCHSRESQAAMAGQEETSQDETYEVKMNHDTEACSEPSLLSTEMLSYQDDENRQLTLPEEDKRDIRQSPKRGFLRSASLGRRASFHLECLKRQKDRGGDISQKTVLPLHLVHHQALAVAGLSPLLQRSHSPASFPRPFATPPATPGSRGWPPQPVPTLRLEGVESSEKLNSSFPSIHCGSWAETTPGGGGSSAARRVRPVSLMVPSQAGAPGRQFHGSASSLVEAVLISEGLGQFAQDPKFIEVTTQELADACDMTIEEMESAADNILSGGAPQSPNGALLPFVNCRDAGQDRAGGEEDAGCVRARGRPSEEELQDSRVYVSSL
# Metabotropic glutamate receptor 5, sequence (P31424 whole entry): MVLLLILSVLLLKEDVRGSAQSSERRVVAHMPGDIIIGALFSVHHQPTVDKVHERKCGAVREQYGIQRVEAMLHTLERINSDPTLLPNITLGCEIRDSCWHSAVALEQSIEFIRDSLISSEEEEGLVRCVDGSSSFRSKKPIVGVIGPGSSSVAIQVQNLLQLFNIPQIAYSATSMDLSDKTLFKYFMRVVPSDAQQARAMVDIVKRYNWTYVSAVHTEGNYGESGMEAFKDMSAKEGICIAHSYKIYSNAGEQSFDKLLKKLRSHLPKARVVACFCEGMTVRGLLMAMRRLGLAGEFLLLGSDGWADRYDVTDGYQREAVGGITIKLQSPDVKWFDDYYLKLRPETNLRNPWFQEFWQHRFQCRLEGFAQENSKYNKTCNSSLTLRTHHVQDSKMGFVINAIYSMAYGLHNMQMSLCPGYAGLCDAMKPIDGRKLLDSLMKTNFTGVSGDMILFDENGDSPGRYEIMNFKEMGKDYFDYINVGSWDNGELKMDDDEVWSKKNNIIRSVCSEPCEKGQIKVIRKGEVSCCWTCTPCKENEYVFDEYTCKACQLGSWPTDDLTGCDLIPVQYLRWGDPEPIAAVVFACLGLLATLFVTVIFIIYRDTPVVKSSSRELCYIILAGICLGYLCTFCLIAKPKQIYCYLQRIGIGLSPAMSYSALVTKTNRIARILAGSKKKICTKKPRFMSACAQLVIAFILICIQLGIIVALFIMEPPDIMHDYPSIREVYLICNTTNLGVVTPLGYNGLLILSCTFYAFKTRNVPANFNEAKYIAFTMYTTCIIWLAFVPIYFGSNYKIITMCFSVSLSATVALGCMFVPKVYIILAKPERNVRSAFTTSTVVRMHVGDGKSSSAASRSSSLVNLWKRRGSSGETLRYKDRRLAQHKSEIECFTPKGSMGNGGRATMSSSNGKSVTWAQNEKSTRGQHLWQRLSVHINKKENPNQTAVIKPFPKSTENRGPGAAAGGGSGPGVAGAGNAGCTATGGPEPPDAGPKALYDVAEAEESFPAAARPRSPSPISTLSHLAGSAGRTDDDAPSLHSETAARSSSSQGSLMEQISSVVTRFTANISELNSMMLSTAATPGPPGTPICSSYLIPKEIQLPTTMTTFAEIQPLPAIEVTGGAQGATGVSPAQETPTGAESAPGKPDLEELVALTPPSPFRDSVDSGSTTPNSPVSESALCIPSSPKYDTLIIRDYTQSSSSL
# Metabotropic glutamate receptor 2, sequence (P31421 whole entry): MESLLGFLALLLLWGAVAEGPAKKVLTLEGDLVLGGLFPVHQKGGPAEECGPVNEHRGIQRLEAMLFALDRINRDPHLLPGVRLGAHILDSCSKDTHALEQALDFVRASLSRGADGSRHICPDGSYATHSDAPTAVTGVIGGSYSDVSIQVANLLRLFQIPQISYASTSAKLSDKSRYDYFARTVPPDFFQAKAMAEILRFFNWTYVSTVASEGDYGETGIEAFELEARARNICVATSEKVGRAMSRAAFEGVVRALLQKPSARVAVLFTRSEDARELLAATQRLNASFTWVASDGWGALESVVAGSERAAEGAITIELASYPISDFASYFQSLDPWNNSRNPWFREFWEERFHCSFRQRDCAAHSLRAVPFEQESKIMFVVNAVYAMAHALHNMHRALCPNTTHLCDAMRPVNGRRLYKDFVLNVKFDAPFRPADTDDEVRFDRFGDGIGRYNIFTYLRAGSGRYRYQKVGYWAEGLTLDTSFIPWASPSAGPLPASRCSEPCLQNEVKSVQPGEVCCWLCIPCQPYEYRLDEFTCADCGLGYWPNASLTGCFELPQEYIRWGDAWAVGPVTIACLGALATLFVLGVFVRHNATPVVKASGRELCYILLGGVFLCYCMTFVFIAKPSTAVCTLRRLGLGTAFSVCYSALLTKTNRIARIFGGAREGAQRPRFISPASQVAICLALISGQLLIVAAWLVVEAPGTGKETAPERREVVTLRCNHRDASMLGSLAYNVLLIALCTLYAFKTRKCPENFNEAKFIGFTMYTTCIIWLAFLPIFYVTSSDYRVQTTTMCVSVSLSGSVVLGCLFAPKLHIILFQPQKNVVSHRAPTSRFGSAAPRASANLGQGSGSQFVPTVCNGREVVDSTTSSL
smiles,measurement,setting,value
FC(F)(F)c1nccc2cc(Nc3n[nH]c4ncccc34)ccc12,Cmax,[1],490 nM
same,Papp,[2],8 ×10⁻⁶ cm/s
same,inhibition at 10 µM,[3],< 50%
same,EC50,[4],> 10 µM
same,Activity,[5],Not Active
same,Activity,[6],Non-Toxic
same,fraction unbound at 4 h,[7],0.016
same,logP,[8],3.78
same,Activity,[9],Non-Toxic
same,Emax,[10],92.6%
same,Vd,[11],4.3 L/kg
same,CLint scaled at 1 µM,[12],8.8 mL/min/kg
same,Tmax,[13],1 h
same,inhibition at 10 µM,[14],< 50%
same,AUC at 24 h,[15],5.92 µM·h
same,AUC(0-inf),[16],2.81 µM·h
same,Kp uu at 1 h,[17],0.07
same,EC50,[18],> 10 µM
same,EC50,[19],> 30 µM
same,inhibition at 10 µM,[20],< 50%
same,EC50,[21],> 10 µM
same,clearance,[22],78.3 mL/min/kg
same,fraction unbound at 4 h,[23],0.01
same,Cmax,[24],1100 nM
same,EC50,[25],> 10 µM
same,Vd,[26],3.2 L/kg
same,IC50,[27],1.5 µM
same,Activity,[28],Not Active
same,Cmax,[29],6050 nM
same,Cmax,[30],1440 nM
same,bioavailability,[31],37.5%
same,Cmax,[32],630 nM
same,bioavailability,[33],31.6%
